Series [1] deals with L1210. Nature of the series: Cytotoxicity against mouse L1210 cells after 48 hrs by Coulter counting method. In kind it is functional, cell-based. The settings on record: L1210, 48 h. An outline of the steps:
(§1)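 (5–7.5) × 10⁴ tumour cells per well with test compound. Proliferation ran 48 h for L1210 and 72 h for CEM and HeLa, at 37 °C in humidified CO₂. Cells counted in a Coulter counter. IC50 taken as the concentration that inhibited cell proliferation by 50%.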

The subject of another series is CCRF-CEM. Nature of the series: Cytotoxicity against human CEM cells after 72 hrs by Coulter counting method. The format is cell-based. The essentials: as §1
The test system of series [2] is HeLa. Nature of the series: Cytotoxicity against human HeLa cells after 72 hrs by Coulter counting method. The format is functional, cell-based. An outline of the steps:
as §1

Series [3] has as its system REH. Nature of the series: Cytotoxicity against human REH cells after 48 to 72 hrs. In kind it is functional, cell-based. The essentials:
(§2)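 REH and K562 cells at 0.5 × 10⁵ cells/ml, given 0–10 μM compound, with a DMSO vehicle control. Read at 48 and 72 h by trypan blue dye exclusion (cells precultured 24 h before dosing) and by MTT. Three independent experiments, MTT in duplicate.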

Another series concerns K562. Nature of the series: Cytotoxicity against human K562 cells after 48 to 72 hrs. In kind it is functional, cell-based. An outline of the steps: as §2
Series [4] deals with REH. Nature of the series: Cell cycle arrest in human REH cells at 0.1 to 1 uM after 48 hrs using propidium iodide by flow cytometry. In kind it is functional, cell-based. The essentials:
(§3)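 REH cells (0.5 × 10⁵ cells/ml) precultured 24 h, then exposed to 0, 0.1, 0.5 or 1 μM compound for 48 h. Harvested, fixed in 70% chilled ethanol, stained with propidium iodide, analysed by flow cytometry, at least 10,000 cells per sample. Phase distribution from histograms, two independent experiments.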
In general terms: In flow cytometry, cells or beads pass a laser one at a time.

In series [5] the test system is REH. Nature of the series: Effect on cell cycle progression in human REH cells at 0.1 to 1 uM after 48 hrs using propidium iodide by flow cytometry. In kind it is functional, cell-based. The essentials: as §3
For series [6], the system named is REH. Nature of the series: Cell cycle arrest in human REH cells assessed as accumulation at sub-G1 phase at 0.1 to 1 uM after 48 hrs using propidium iodide by flow cytometry. The format is functional, cell-based. An outline of the steps: as §3
Series [7] concerns REH. Nature of the series: Induction of apoptosis in human REH cells assessed as ROS production at 1 uM after 5 mins using H2DCFDA by flow cytometry (reference value: 0.11%). The format is functional.
The subject of series [8] is REH. Nature of the series: Induction of apoptosis in human REH cells assessed as ROS production at 1 uM after 15 mins using H2DCFDA by flow cytometry (reference value: 0.11%). The format is functional.
The test system of series [9] is REH. Nature of the series: Induction of apoptosis in human REH cells assessed as ROS production at 1 uM after 30 mins using H2DCFDA by flow cytometry (reference value: 0.11%). In kind it is functional.
Series [10] has as its system REH. Nature of the series: Induction of apoptosis in human REH cells assessed as ROS production at 1 uM after 60 mins using H2DCFDA by flow cytometry (reference value: 0.11%). In kind it is functional.
In series [11] the test system is REH. Nature of the series: Induction of apoptosis in human REH cells assessed as ROS production at 1 uM after 5 to 60 mins using H2DCFDA by flow cytometry (reference value: 0.11%). The format is functional.
The test system of series [12] is REH. Nature of the series: Induction of apoptosis in human REH cells assessed as DNA fragmentation at 0.5 uM after 48 hrs by agarose gel electrophoresis. In kind it is functional, cell-based. An outline of the steps:
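REH cells given 0, 0.1, 0.5, 1 and 5 μM for 48 h, DMSO vehicle control. Cells lysed in Triton X-100/proteinase K buffer at 55 °C for 5 h, then RNase (50 μg/ml) 1 h at 37 °C. DNA precipitated with sodium acetate/isopropanol and run on 2% agarose at 50 V for 3 h.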

The test system of series [13] is REH. Nature of the series: Induction of apoptosis in human REH cells assessed as viable cells at 1 uM after 48 hrs using propidium iodide/annexin-V by flow cytometry (reference value: 72.6 %). In kind it is functional. As to conditions: read-out: Activity. The essentials: (§4)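 REH cells given 1 μM compound for 48 h alongside DMSO controls. Harvested, washed in PBS, resuspended in binding buffer (10 mM HEPES pH 7.4, 144 mM NaCl, 25 mM CaCl₂).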

Series [14] concerns REH. Nature of the series: Induction of apoptosis in human REH cells assessed as early apoptotic cells at 1 uM after 48 hrs using propidium iodide/annexin-V by flow cytometry (reference value: 16.2 %). The format is functional. An outline of the steps:
as §4

Series [15] concerns REH. Nature of the series: Induction of apoptosis in human REH cells assessed as late apoptotic cells at 1 uM after 48 hrs using propidium iodide/annexin-V by flow cytometry (reference value: 8.7 %). The format is functional. The essentials:
as §4

Series [16] relates to REH. Nature of the series: Induction of apoptosis in human REH cells assessed as necrotic cells at 1 uM after 48 hrs using propidium iodide/annexin-V by flow cytometry (reference value: 2.5 %). The format is functional. An outline of the steps: as §4
Series [17] has as its system REH. Nature of the series: Induction of apoptosis in human REH cells assessed as loss of mitochodrial membrane potential at 0.5 to 1 uM after 48 hrs using JC-1 staining by flow cytometry. In kind it is functional, cell-based. The essentials:
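REH cells exposed to 0.5 or 1 μM compound for 48 h, then incubated with 0.5 μM JC-1 for 20 min at 37 °C, washed and read by flow cytometry. Green-to-red fluorescence ratio reported. 2,4-DNP as positive control, DMSO-treated cells as controls. Two independent experiments.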

The test system of series [18] is REH. Nature of the series: Cytotoxicity against human REH cells at 0.5 uM after 48 hrs using ethidium bromide staining by live-dead assay relative to 293T cells. The format is functional. The essentials: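 REH and 293T cells seeded at 1 × 10^5/ml, exposed to 0.5 μM compound for 48 h; DMSO vehicle control. Harvested cells stained with ethidium bromide (5 μg/ml), which enters membrane-compromised dead cells, and dead fraction quantified by flow cytometry. REH cultured in RPMI1640, 293T in DMEM, both with 10% FBS, penicillin/streptomycin, 37 °C, 5% CO2.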

Series [19] is described as follows: Ratio of melphalan IC50 to compound IC50 for human CEM cells after 48 to 72 hrs by Coulter counter cell counting. As to conditions: CCRF-CEM (CEM) cells.
The test system of series [20] is HeLa. Nature of the series: Ratio of melphalan IC50 to compound IC50 for human HeLa cells after 48 to 72 hrs by Coulter counter cell counting.
In series [21] the test system is L1210. Nature of the series: Ratio of melphalan IC50 to compound IC50 for mouse L1210 cells after 48 to 72 hrs by Coulter counter cell counting.

Each structure is given as a SMILES string. Calls of active or inactive are those of the source. The rule behind the calls is not given here.

The term IC50 denotes the point on the concentration scale where inhibition reaches its midpoint. Read a low IC50 as greater potency in that assay. In the case of `O=Cc1c(-c2cc3ccccc3oc2=O)nc2sc(Cc3ccc(Cl)cc3)nn12`, the half-maximal inhibitory concentration (IC50) came to 890 nM in the series with L1210 [1]; 750 nM with CCRF-CEM; 900 nM in the series on HeLa [2]; 670 nM with REH [3]; 900 nM in the series on K562. Moreover, the outcome in the series on REH [4] and in the series on REH [5] was inactive. The outcome in the series on REH [6], with REH [12] and in the series with REH [17] was Active. Besides, the Activity in the series with REH [7] turned out to be 0.16%; in the series with REH [8], 0.12%; in the series on REH [9] it was 0.13%; in the series with REH [10] it was 0.16%; in the series on REH [11], 36.99%; with REH [14] it was 21.5%. Further, the Activity with REH [15] was 14.6%; with REH [16] it was 9.1%. Further, in the series on REH [13], the viability at 1 µM is 54.8%. In addition, the “fold change (FC)” value in the series with REH [18] came out at 6. Moreover, the selectivity ratio in series [19] came to 3. The “Ratio IC50” value with HeLa [20] and in the series on L1210 [21] was 3 throughout.

These data come from ChEMBL document CHEMBL3351601, “2-(4-Chlorobenzyl)-6-arylimidazo[2,1-b][1,3,4]thiadiazoles: synthesis, cytotoxic activity and mechanism of action” (Eur J Med Chem, 2014).
